High-throughput results (PubChem)
hERG protect – hERG (human) protection from proarrhythmic block; CHO-hERG, FluxOR thallium flux, dofetilide IC70 present; actives 0.51% (n = 310,000); Q12809; activation (rescue from dofetilide block), less the hit threshold, % at 10 µM;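 active = activation above the mean of controls blocked by dofetilide plus 5 SD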;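 also: thallium influx through hERG after potassium depolarization seen as dye fluorescence rise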
KCNK9 inh – blocks the human KCNK9 two-pore domain potassium channel. B-score at 10 µM. actives 1.2% (n = 310,000). HEK293 KCNK9, FluxOR thallium flux fluorescence; stronger effect = lower value;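 active = ratio B-score over 3 SD below the library mean, with starting fluorescence within 5 SD of its mean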;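 also: negative B-score means less thallium flux so channel inhibition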
KCNK3 block – human KCNK3 channel inhibition, primary screen. O14649. CHO-KCNK3 thallium flux, FluxOR fluorescence; stronger effect = lower value. B-score at 10 µM. actives 0.84% (n = 340,000). AID 602410;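 active = B-score under library mean minus 4 SD, starting fluorescence ratio at most library mean plus 5 SD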;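 also: more negative B-score means stronger inhibition of thallium flux through KCNK3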
Target sequence (O14649 whole entry, looked up): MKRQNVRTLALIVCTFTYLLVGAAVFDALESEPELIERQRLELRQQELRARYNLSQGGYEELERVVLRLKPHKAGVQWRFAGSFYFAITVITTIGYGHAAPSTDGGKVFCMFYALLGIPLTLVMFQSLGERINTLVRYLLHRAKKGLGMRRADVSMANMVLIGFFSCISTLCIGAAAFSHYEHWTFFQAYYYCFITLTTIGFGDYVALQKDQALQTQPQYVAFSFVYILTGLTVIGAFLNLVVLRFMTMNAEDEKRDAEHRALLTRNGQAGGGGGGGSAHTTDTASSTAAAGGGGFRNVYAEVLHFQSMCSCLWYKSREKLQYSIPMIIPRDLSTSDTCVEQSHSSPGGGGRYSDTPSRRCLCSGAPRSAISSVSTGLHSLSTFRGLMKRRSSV
KCNQ1 block – human KCNQ1 channel inhibition; P51787; CHO-K1 KCNQ1, FluxOR thallium flux fluorescence; stronger effect = higher value; B-score at 10 µM; actives 1.3% (n = 310,000);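 active = compounds whose thallium flux B-score, printed positive for inhibition, exceeds three library SD while starting fluorescence stays within three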;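 also: channel opened by potassium depolarization with thallium stimulus after 20 min compound exposure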
KCNQ1 act – potentiates or activates the human KCNQ1 potassium channel | B-score at 10 µM | CHO-K1 KCNQ1, thallium flux FluxOR fluorescence; stronger effect = higher value | actives 0.35% (n = 310,000);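 active = fluorescence ratio B-score, a plate-corrected score, at least three library SD, with initial intensity B-score within 5 SD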
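Doses: Single concentration per compound, DMSO matched to controls | Test system: KCNQ1-transfected CHO-K1 cells | Timing: 90 min dye loading and 20 min compound exposure, both at room temperature | Measured by: Kinetic FluxOR thallium fluorescence, 10-s 1-Hz baseline, 110-s post-stimulus read | Medium: Assay buffer with matched DMSO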
Kir21 block – blocks the mouse Kir2.1 inward-rectifier potassium channel | B-score at 10 µM | HEK293-Kir2.1, FluxOR thallium flux fluorescence; stronger effect = lower value | AID 1672 | actives 0.85% (n = 310,000);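 active = fluorescence ratio B-score at or below minus 3 SD of library scores, with starting-brightness B-score within 2 SD, cut at about -4.2 in these data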;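 also: channel flux triggered by added potassium and thallium sulfate stimulus; B-score of peak minus minimum fluorescence over baseline after thallium stimulus; more negative B-score means stronger Kir2.1 block with less thallium influx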
KCNK9 block conf – human KCNK9 inhibitor confirmation; shares compounds with KCNK9 inh; HEK293 KCNK9 cells, FluxOR thallium flux fluorescence; inhibition, % at 10 µM; actives 43% (n = 4,900);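 active = thallium signal inhibited by more than 5 SD of the compound-free buffer control wells, on both duplicate plates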;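 also: 0% = assay buffer control wells without compound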
Kir21 sel – selectivity of KCNK9 modulators against mouse Kir2.1; Kir2.1 cells, FluxOR thallium flux fluorescence; AID 492993; shares compounds with KCNK9 inh; inhibition, % at 10 µM; actives 4% (n = 4,900);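 active = thallium signal drop more than 5 SD beyond the mean of the no-compound control wells, seen in both duplicate plates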;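 also: signal is fluorescence rise after thallium addition divided by baseline fluorescence; plate controls were assay buffer only for no effect and full block by chlorpromazine control for full effect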
KCNK9 uninduced – second check of KCNK9 modulator effects in non-induced HEK293 cells | shares compounds with KCNK9 inh | FluxOR thallium flux | inhibition, % at 10 µM | actives 40% (n = 4,900) | AID 492997;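 active = thallium signal drop beyond 5 SD of the untreated control mean, on both duplicate plates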;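 also: plate controls were buffer only IC0 wells for no effect and SID17386958 at its maximal inhibitory level for full effect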
The depositor's hits bear a star; i = inactive; . = no result given. Only some compounds are listed: those with a hit (about 3.7% of all), similar ones and a draw of the others.

SMILES	hERG protect	KCNK9 inh	KCNK3 block	KCNQ1 block	KCNQ1 act	Kir21 block	KCNK9 block conf	Kir21 sel	KCNK9 uninduced
Cc1ccccc1OCCC(=O)OCC(=O)N1c2ccccc2NC(=O)C1(C)C	-6	i	i	i	i	-0.23	.	.	.
COCCn1nnnc1C(c1cccs1)N1CCN(c2cccc(C(F)(F)F)c2)CC1 (configuration not stated)	-6	-14*	i	i	i	0.33	59%*	i	40%*
Cc1ccc(-c2ccc(SCC(=O)N3CCCc4ccccc43)nn2)cc1	-10	i	.	i	i	-0.04	i	i	i
COc1ccccc1OCCSc1nc(C)c(Cc2ccccc2)c(=O)[nH]1	-21	i	.	i	i	-0.06	.	.	.
CCc1nnc(NS(=O)(=O)c2ccc(NCc3cc(Cl)cc(Cl)c3O)cc2)s1	-20	i	i	i	i	0.34	i	i	i
C/C(=N\NC(=O)CSc1ncccn1)c1ccc2c(c1)OCCO2	-6	i	i	i	i	-0.05	.	.	.
CCOC(=O)c1oc2ccccc2c1NC(=O)c1ccccc1OC	-16	-8.9*	i	i	i	-0.02	34%*	i	i
COc1ccc(N2CCCn3c2nc2c3c(=O)n(Cc3ccc(C)cc3)c(=O)n2C)c(OC)c1	-7	i	i	i	i	2	i	i	i
O=C(/C=C/c1ccc(-c2ccccc2[N+](=O)[O-])o1)c1ccco1	-27	-12*	i	i	i	-2.1	56%*	i	25%*
COc1ccc(C2CC(c3ccccc3)=NN2C(=O)COC(=O)c2cc(S(=O)(=O)N3CCOCC3)ccc2F)cc1 (configuration not stated)	-3	i	i	i	i	1.2	.	.	.
O=C1c2ccccc2C(=O)N1CCCCN(C(=O)c1ccc(Cl)s1)c1ccc(Cl)cc1	-7	i	i	i	i	0.39	.	.	.
O=C(CSc1n[nH]c(=O)n1-c1cccnc1)Nc1ccccc1Cl	-3	i	i	i	i	0.52	.	.	.
CCOC(=O)[C@@H]1[C@H]2COc3cc(OC)ccc3[C@H]2N2C(=O)N(c3cccc(F)c3)C(=O)[C@@]12C	.	.	i	.	.	.	.	.	.
COc1cccc(OCc2cc(C(=O)N3CCN(C)C(c4ccccc4)C3)no2)c1 (configuration not stated)	-12	i	i	i	i	-1.8	i	i	i
Cc1cc(Oc2cnn(C(C)(C)C)c(=O)c2Cl)cc(C(C)C)c1	-21	i	i	i	i	-0.64	i	i	i
COc1ccc(NC(=O)C23CC4CC(C2)CC(c2ccc(C)cc2)(C4)C3)cc1	-12	i	i	i	i	0.02	i	i	i
COc1ccccc1N(CC(=O)NCCSCc1ccco1)S(=O)(=O)c1ccccc1	-9	i	i	i	i	-2.4	.	.	.
CN(CCOc1cccc(C(F)(F)F)c1)Cc1ccccc1	-13	i	i	i	i	1.3	.	.	.
C/[N+]([O-])=C\c1cccc(OCCN2CCN(c3ncc(C(F)(F)F)cc3Cl)CC2)c1	-4	i	i	i	i	1.2	.	.	.
CCc1cc(=O)oc2cc(OC(C)C(=O)NCc3ccccn3)ccc12 (configuration not stated)	-6	i	i	i	i	-0.27	.	.	.
CC(=O)c1cccc(CN2CCCC(N3CCN(c4ccccc4F)CC3)C2)c1 (configuration not stated)	-4	i	i	i	i	2.6	i	i	i
CCOc1ccccc1NC(=O)c1cccc(NC(=O)C2CCCC2)c1	-17	-13*	i	i	i	0.62	58%*	i	i
CC(C)N(Cc1nc(-c2ccc(Cl)cc2)no1)C(=O)C12CC3CC(CC(C3)C1)C2	-10	i	i	i	i	0.08	i	i	i
Cc1ccc(C(=O)Nc2ccc3c(c2)OCO3)cc1Cl	-3	i	i	i	i	0.59	.	.	.
CC1=C(c2ccccc2)C(O)(c2ccccc2)C(C)C1=O (configuration not stated)	.	.	i	.	.	.	.	.	.
SMILES	hERG protect	KCNK9 inh	KCNK3 block	KCNQ1 block	KCNQ1 act	Kir21 block	KCNK9 block conf	Kir21 sel	KCNK9 uninduced
CC/C(=N\NC(=S)Nc1ccc(OC)cc1)c1ccc(OC(F)F)cc1	0	i	i	i	i	0.22	i	i	i
Cc1cc2c(=O)n(CC(=O)NCC(=O)N3CCN(Cc4ccccc4)CC3)cnc2s1	-6	-11*	i	i	i	0.75	i	i	i
Cc1ccc(NC(=O)COC(=O)c2csc3c2CCC(C)C3)cc1S(=O)(=O)N1CCCCC1 (configuration not stated)	-11	-9.2*	i	i	i	0.15	32%*	i	i
COc1ccc(/C=C2/C(=O)N(c3ccccc3)N=C2C)cc1	0	i	i	i	i	2.4	.	.	.
COC(=O)[C@]1(CC(C)C)N[C@H](c2ccc(-c3cccc(Cl)c3)cc2)[C@@H]2C(=O)N(C)C(=O)[C@@H]21	-17	-10*	i	i	i	-1	54%*	i	40%*
FC(F)(F)c1ccc(CSc2nccn2-c2ccccc2)cc1	-15	i	i	i	i	-4.6*	i	i	i
CN(Cc1ccccc1)C(=O)c1cn(C)c2ccc(S(=O)(=O)N3CCCC3)cc2c1=O	-10	i	i	i	i	1	.	.	.
Cn1c(SCc2nc(-c3ccc(Cl)cc3)no2)nnc1-c1ccccc1	-10	i	i	i	i	0.15	.	.	.
Cc1ccc(SCC(=O)OCC(=O)NCCc2ccccc2)cc1C	.	.	i	.	.	.	.	.	.
CC(c1ccccc1)n1c(SCC(=O)N2CC(=O)Nc3ccccc32)nc2ccccc2c1=O (configuration not stated)	-6	-9*	i	i	i	2.2	36%*	i	i
O=C(c1ccco1)N1CCN(C(=O)c2ccc(-c3ccccc3Cl)o2)CC1	.	.	i	.	.	.	.	.	.
N#CCC(=O)Nc1ccc(C(=O)OCC(=O)NC2CCCc3ccccc32)cc1 (configuration not stated)	.	.	i	.	.	.	.	.	.
CCCCOC(=O)c1ccc(N/C(=N\S(=O)(=O)c2ccccc2)c2ccccc2)cc1	-8	-12*	i	i	i	0.86	52%*	i	37%*
